From PubChem BioAssay
An excerpt weighted towards active compounds, which were near 1.8% of everything screened.
LMPTP block: LMPTP (human) inhibition. P24666. recombinant LMPTP-A, OMFP fluorogenic substrate, fluorescence intensity. hit rate 0.22% among 360,000. inhibition, % at 20 µM;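 active = compounds that cut the enzyme signal by at least half of the control window in the single-dose screen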;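 also: plate controls were DMSO wells with enzyme plus substrate for no effect and substrate without enzyme for full effect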
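test system = LMPTP-A | amount = 0.625 nM LMPTP-A final | reagent = fluorogenic phosphatase substrate OMFP at 400 µM final | incubation = 50 min at room temperature | benchmarks = no-enzyme low control, uninhibited high control | medium = Bis-Tris pH 6.0, DTT, detergent | signal = fluorescence intensity of OMFP turnover product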
Scp1 inh: blocks human Scp-1 phosphatase activity. Recombinant Scp1, phosphopeptide, malachite green phosphate absorbance. inhibition, % at 20 µM. hit rate 0.88% among 340,000. AID 493091;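 active = inhibition above about 50% at 20 µM, limit read from the data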;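 also: plate controls were DMSO wells with enzyme for no effect and wells lacking enzyme for full effect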
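Times: enzyme reaction 45 min at room temperature, colour 5 min, stabilisation 30 min. Material: SCP-1 catalytic fragment, aa 76-261. Medium: Acidic Tris acetate buffer with magnesium and detergent. Signal: colorimetric free-phosphate detection, absorbance 630 nm. Read-out basis: % inhibition of SCP-1 phosphate liberation. Reagent: Phosphorylated 17-residue peptide substrate.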
DNMT1 inh: blocks human DNA methyltransferase DNMT1 | P26358 | DNMT1 molecular beacon, Hinp1I cleavage, fluorescence | inhibition (reported as % activation of signal), % at 10 µM | hit rate 0.83% among 360,000; in the data active = inhibition above about 50%
Target sequence (P26358 504-1616 limits assumed): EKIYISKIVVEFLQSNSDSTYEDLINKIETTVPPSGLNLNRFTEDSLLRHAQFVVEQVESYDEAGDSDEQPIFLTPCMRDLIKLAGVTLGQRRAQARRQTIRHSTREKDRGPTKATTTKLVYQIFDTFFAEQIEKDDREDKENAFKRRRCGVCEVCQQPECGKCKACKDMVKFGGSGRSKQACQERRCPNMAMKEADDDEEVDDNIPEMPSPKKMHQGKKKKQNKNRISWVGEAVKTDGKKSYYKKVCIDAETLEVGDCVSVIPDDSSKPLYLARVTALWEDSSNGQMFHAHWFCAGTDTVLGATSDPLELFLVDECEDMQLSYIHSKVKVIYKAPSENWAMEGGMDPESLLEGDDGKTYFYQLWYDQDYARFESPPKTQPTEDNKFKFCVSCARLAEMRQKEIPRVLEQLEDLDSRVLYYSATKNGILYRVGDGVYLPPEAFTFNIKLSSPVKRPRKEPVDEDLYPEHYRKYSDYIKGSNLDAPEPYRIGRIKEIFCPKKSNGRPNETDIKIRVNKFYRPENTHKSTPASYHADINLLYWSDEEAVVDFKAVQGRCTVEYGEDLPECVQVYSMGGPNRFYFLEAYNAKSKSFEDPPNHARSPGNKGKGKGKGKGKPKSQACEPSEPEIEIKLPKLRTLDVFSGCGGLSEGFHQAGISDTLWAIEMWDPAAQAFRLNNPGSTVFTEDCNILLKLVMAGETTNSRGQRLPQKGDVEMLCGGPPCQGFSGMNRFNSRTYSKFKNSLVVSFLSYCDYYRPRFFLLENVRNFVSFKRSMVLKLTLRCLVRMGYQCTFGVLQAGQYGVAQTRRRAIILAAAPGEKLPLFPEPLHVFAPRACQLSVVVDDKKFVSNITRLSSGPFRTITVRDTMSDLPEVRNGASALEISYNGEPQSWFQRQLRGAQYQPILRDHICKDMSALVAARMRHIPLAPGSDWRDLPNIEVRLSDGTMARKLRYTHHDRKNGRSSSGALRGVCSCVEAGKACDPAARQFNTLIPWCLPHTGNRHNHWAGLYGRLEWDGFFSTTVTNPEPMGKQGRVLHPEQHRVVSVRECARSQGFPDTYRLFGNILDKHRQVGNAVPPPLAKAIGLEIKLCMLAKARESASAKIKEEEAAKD
STEP inh: blocks human striatal-enriched tyrosine phosphatase; AID 588621; inhibition, % at 20 µM; P54829; hit rate 0.25% among 360,000; recombinant STEP, OMFP fluorogenic substrate, fluorescence;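 active = inhibition at 20 µM, scaled per plate between control wells, above about 37%, limit read from the data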;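 also: 0% = DMSO with enzyme and substrate and 100% = substrate only without enzyme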
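Assay system: isolated STEP enzyme. Buffer or medium: pH 6.0 Bis-Tris with DTT and Tween 20. Also added: fluorogenic phosphatase substrate OMFP at 25 µM final. Dosing: 20 µM, 1% DMSO. Timing: 20 min reaction, room temperature, in the dark. Measured by: fluorescence intensity, excitation 480 nm, emission 540 nm. Evaluation: normalized % inhibition.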
SUMO1-SIM PPI: modulators of human SUMO1-mediated protein-protein interactions | P63165 | SUMO1 binding to a labelled peptide, TR-FRET, 1 h | inhibition, % at 20 µM | hit rate 0.33% among 360,000 | AID 602429; in the data active = inhibition above about 37%
Beacon interf DR: counter-screen for DNMT1 inhibitors: spectral interference, dose response; shares compounds with DNMT1 inh; molecular beacon fluorescence; IC50, µM; 200 tested, under 10 active; AID 602382; call rule not given here
DNMT1 confirm: DNMT1 inhibition confirmation, single concentration; shares compounds with DNMT1 inh; DNMT1 molecular beacon HinP1I cleavage, fluorescence; inhibition, % at 10 µM; hit rate 8% among 2,300; AID 602385;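 active = average inhibition of at least 30% in the single-concentration confirmation test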
DNMT1 interf: beacon fluorescence artifact counter-screen | shares compounds with DNMT1 inh | DNMT1 molecular beacon spectral interference counterscreen, fluorescence 485/520 | activation (fluorescence interference), % at 10 µM | hit rate 1% among 2,300 | AID 602387;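 active = activation of at least 30% at 10 µM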;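 also: DNMT1 catalytic domain with a HinP1I cleavage step and a FAM/dabcyl DNA beacon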
Active calls of the source: *.

How did C=C(C)Cn1c2ccc(NC(=O)NCc3ccccc3)cc2c(=O)n1C do in these assays?
LMPTP block: -1.0; DNMT1 inh: -4.3; STEP inh: 0.4; SUMO1-SIM PPI: 9.7

What do the screens show for `O=C(O)CSc1cc(C(=O)c2ccccc2O)cn2c(=O)c3c4c(sc3nc12)CCCC4`?
LMPTP block: 34.2; Scp1 inh: 66.0*; DNMT1 inh: 73.4*; STEP inh: 95.5*; SUMO1-SIM PPI: 35.4; Beacon interf DR: >99; DNMT1 confirm: 60.6*; DNMT1 interf: 0.1

What do the screens show for `Cc1cc(C)c2c(N)c3cccc(C)c3nc2n1`?
LMPTP block: 13.5; Scp1 inh: -10.3; DNMT1 inh: 73.0*; STEP inh: -11.2; SUMO1-SIM PPI: -1.7; Beacon interf DR: >99; DNMT1 confirm: 40.5*; DNMT1 interf: -2.9

How did Cc1ccccc1NC(=O)c1cc(-c2ccco2)nc2ccccc12 do in these assays?
LMPTP block: 11.6; Scp1 inh: 84.1*; DNMT1 inh: 46.1; STEP inh: 14.2; SUMO1-SIM PPI: 1.0; DNMT1 confirm: 1.2; DNMT1 interf: 3.0

What do the screens show for `O=C1c2cc(CO)cc(O)c2C(=O)c2c(O[C@@H]3OC(CO)[C@@H](O)[C@@H](O)[C@@H]3O)cccc21` (some centres not stated)?
LMPTP block: 2.7; Scp1 inh: 9.5; DNMT1 inh: 2.9; STEP inh: 1.2; SUMO1-SIM PPI: -33.2

What do the screens show for `COC(=O)c1ccccc1NC(=O)CN1CCC(n2nnc3cc(F)ccc32)CC1`?
LMPTP block: -0.5; Scp1 inh: -0.7; DNMT1 inh: 5.8; STEP inh: 3.4; SUMO1-SIM PPI: -1.6

What do the screens show for `COc1cc(/C=C(\C#N)c2nc3ccccc3s2)ccc1OCC(=O)Nc1ccccc1`?
LMPTP block: 2.2; Scp1 inh: -9.3; DNMT1 inh: 57.0*; STEP inh: -3.5; SUMO1-SIM PPI: 0.3; DNMT1 confirm: 5.4; DNMT1 interf: 6.1

How did CCCN(CC1CC1)c1nc(N)c2c(N)nc(OC)cc2c1C#N do in these assays?
LMPTP block: 13.5; Scp1 inh: -4.1; DNMT1 inh: 52.0*; STEP inh: 2.8; SUMO1-SIM PPI: 34.8; DNMT1 confirm: 9.7; DNMT1 interf: 7.0

How did Cc1noc(-c2ccc(C(F)(F)F)cc2)c1NC(=O)Nc1ccc(Cl)cc1 do in these assays?
LMPTP block: 1.6; Scp1 inh: -10.9; DNMT1 inh: 14.7; STEP inh: 1.2; SUMO1-SIM PPI: 0.9

What do the screens show for `COc1ccc([C@H]2[C@H](C(=O)C(C)(C)C)N3N=Cc4ccccc4C3[C@]23N=C(c2ccccc2)OC3=O)cc1` (some centres not stated)?
LMPTP block: 1.0; Scp1 inh: -9.7; DNMT1 inh: -3.3; STEP inh: -0.5; SUMO1-SIM PPI: 3.3

How did CCCCCCCCc1nnc(NC(=O)c2ccco2)s1 do in these assays?
LMPTP block: 3.8; Scp1 inh: 22.3; DNMT1 inh: 112.7*; STEP inh: 3.4; SUMO1-SIM PPI: 0.5; Beacon interf DR: >99; DNMT1 confirm: 58.7*; DNMT1 interf: 3.5

What do the screens show for `Cc1cc(C)c(NC(=O)CNC(=O)COC(=O)CN2C(=O)NC3(CCCC3)C2=O)c(C)c1`?
LMPTP block: -0.4; Scp1 inh: 1.3; DNMT1 inh: 2.3; STEP inh: -3.0; SUMO1-SIM PPI: 3.2

How did O=C(NN1C(=O)C2CC=C(Cl)CC2C1=O)c1ccncc1 (configuration not stated) do in these assays?
LMPTP block: -1.9; Scp1 inh: 15.6; DNMT1 inh: 58.3*; STEP inh: 4.2; SUMO1-SIM PPI: 9.0; DNMT1 confirm: 1.4; DNMT1 interf: 1.4

How did CC(=O)Nc1ccc(C(=O)N/N=C/c2cc(Br)cc(Br)c2O)cc1 do in these assays?
LMPTP block: 0.2; Scp1 inh: -9.9; DNMT1 inh: -1.1; STEP inh: -1.2; SUMO1-SIM PPI: 2.5

What do the screens show for `CCCCCCCCC(=O)c1c(OC)oc(C=O)cc1=O`?
LMPTP block: 7.5; DNMT1 inh: 98.3*; STEP inh: -4.3; SUMO1-SIM PPI: 8.2; Beacon interf DR: >99; DNMT1 confirm: 38.2*; DNMT1 interf: 3.0

Results for O=C(NCCc1ccccc1)c1ccc(Cl)cc1[N+](=O)[O-] ?
LMPTP block: -1.5; Scp1 inh: -7.7; DNMT1 inh: 2.0; STEP inh: -0.2; SUMO1-SIM PPI: -29.4

How did OC[C@@H]1CN(Cc2ccc(-c3ccccc3)cc2)C[C@H](n2cnc3c(N4CCCC4)ncnc32)O1 do in these assays?
LMPTP block: 2.1; DNMT1 inh: -3.7; STEP inh: 2.4; SUMO1-SIM PPI: -10.4

What do the screens show for `COc1ccc(NC(=O)C2Cc3c(-c4cccc(F)c4)ccnc3O2)cc1OC` (configuration not stated)?
LMPTP block: 1.0; DNMT1 inh: 9.8; STEP inh: 2.0; SUMO1-SIM PPI: -0.8

How did O=C(O)C1Nc2c(Cl)cc(Cl)c(Cl)c2C2C=CCC12 (configuration not stated) do in these assays?
LMPTP block: 69.6*; Scp1 inh: 63.4*; DNMT1 inh: 83.2*; STEP inh: 11.7; SUMO1-SIM PPI: 62.6*; Beacon interf DR: >99; DNMT1 confirm: 85.3*; DNMT1 interf: -0.1

Results for CCOC1=C2[C@H](c3ccc(CC)cc3)N(S(=O)(=O)c3ccc(C)cc3)C[C@H]2n2c(=O)n(-c3ccccc3)c(=O)n2C1 ?
LMPTP block: 0.8; DNMT1 inh: -0.7; STEP inh: 3.1; SUMO1-SIM PPI: 4.2

What do the screens show for `NS(=O)(=O)c1ccc(N/N=C/c2cn(-c3ccccc3)nc2-c2cccs2)c([N+](=O)[O-])c1`?
LMPTP block: 6.6; Scp1 inh: 9.2; DNMT1 inh: 45.3; STEP inh: 4.8; SUMO1-SIM PPI: -12.9; DNMT1 confirm: 0.0; DNMT1 interf: -3.0

How did O=C(Nc1cccc(S(=O)(=O)N2CCCC2)c1)c1ccc2c(c1)OCO2 do in these assays?
LMPTP block: -0.8; Scp1 inh: -5.2; DNMT1 inh: 94.9*; STEP inh: -0.6; SUMO1-SIM PPI: -0.4; DNMT1 confirm: 9.8; DNMT1 interf: 9.3

Results for O=C(NCCN1CCC(n2c(=O)[nH]c3ccccc32)CC1)c1cc(F)cc(F)c1 ?
LMPTP block: 4.5; SUMO1-SIM PPI: -0.1

Results for Cc1cc(C)n2c(SCC(=O)N(CCC#N)c3ccc4c(c3)OCCO4)nnc2n1 ?
LMPTP block: 10.3; DNMT1 inh: 23.3; STEP inh: 3.7; SUMO1-SIM PPI: 2.7

What do the screens show for `O=C(CN(Cc1ccc(Br)cc1)S(=O)(=O)c1ccccc1)NCc1ccccn1`?
LMPTP block: -0.5; Scp1 inh: 3.8; DNMT1 inh: 86.8*; STEP inh: -0.8; SUMO1-SIM PPI: -3.5; DNMT1 confirm: 4.5; DNMT1 interf: 5.0
